What is called pKi is −log10 of the Ki, conventionally taken in molar units. A word on the pIC50: it is the negative decadic logarithm of the IC50, by convention in mol/L.

The target of one experiment is 5-HT6 (Homo sapiens, UniProt P50406). Kind of experiment: Radioligand competition binding assay. A digest of the protocol: (§1)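 Run by the NIMH PDSP as radioligand competition binding assays. The primary screen used 10 μM test compound and reported mean percent inhibition of radioligand binding (n=4); above 50% counted as significant. At those receptors, IC50 values came from non-linear regression of competition binding isotherms and were converted to Ki with the Cheng-Prusoff equation.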
Sequence of 5-HT6 (P50406 whole entry, species assumed): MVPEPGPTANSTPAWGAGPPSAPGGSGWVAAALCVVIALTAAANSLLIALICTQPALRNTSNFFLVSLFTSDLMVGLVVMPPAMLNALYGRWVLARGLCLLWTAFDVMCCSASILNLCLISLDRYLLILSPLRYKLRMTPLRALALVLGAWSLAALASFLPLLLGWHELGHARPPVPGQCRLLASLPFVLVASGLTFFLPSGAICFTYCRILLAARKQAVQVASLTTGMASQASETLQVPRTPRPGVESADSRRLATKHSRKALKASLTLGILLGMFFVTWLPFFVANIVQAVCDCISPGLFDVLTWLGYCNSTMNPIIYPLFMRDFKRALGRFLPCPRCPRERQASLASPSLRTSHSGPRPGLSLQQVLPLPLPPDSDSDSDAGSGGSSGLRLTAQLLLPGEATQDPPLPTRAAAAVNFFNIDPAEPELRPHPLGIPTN
(Displacement assays read how much labelled ligand stays bound in the presence of the test substance.)

The target in another experiment is 5-HT2B (Homo sapiens, UniProt P41595). Kind of experiment: Radioligand competition binding assay.
Sequence of 5-HT2B (P41595 whole entry, species assumed): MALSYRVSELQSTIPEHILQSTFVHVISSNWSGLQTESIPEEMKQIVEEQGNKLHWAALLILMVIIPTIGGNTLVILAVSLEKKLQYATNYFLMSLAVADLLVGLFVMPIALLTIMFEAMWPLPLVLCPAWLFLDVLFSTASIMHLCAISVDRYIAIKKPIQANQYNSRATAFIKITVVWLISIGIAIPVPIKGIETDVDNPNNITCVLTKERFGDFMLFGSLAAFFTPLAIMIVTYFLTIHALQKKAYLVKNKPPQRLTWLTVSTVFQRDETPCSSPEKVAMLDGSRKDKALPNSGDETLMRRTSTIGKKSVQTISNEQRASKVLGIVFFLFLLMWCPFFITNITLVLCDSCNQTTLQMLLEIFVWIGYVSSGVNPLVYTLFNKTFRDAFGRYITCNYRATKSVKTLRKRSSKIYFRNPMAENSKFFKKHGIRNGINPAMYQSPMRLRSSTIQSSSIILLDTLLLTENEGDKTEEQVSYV
A further experiment concerns the target 5-HT2A (Homo sapiens, UniProt P28223). The experiment is described as follows: Radioligand competition binding assay.
A further experiment relates to DGKθ. Particulars: cited from earlier work.
The next experiment concerns the target T1, 5-HT1A (Homo sapiens, UniProt P08908).
T1 sequence (P08908 1-422): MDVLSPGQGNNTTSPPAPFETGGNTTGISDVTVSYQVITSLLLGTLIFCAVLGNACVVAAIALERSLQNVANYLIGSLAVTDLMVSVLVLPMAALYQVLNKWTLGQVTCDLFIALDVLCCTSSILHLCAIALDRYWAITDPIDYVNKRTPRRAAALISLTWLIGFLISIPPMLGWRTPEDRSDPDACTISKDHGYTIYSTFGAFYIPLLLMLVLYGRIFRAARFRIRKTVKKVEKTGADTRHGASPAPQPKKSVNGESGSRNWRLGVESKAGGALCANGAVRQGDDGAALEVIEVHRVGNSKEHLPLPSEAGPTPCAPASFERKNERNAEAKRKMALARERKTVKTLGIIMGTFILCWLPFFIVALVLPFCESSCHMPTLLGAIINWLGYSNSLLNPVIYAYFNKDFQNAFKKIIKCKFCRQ
Kind of experiment: Radioligand competition binding assay.

The next experiment addresses 5-HT1D (Homo sapiens, UniProt P28221). The experiment is described as follows: Radioligand competition binding assay. A digest of the protocol:
as §1

The subject of the next experiment is PKC. The experiment is described as follows: PKC activation: phosphorylation of PKC substrates by western blot in HeLa cells. The class given is cell-based, human. The conditions noted are these: 40 μM, 30 min. The procedure, abridged: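 HeLa cells were grown in DMEM with 5% FBS and treated 30 min with 4 or 40 μM test compound or 100 nM PMA, with or without 1 h pretreatment with 500 nM bisindolylmaleimide II. In separate runs, a 5-HT2AR agonist (10 μM, 6 h) was given with or without 40 μM antagonist. Lysates (50 μg) were immunoblotted for phospho-(Ser) PKC substrates; four independent experiments were quantified.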
For orientation: Immunoblotting shows a protein as a band on a membrane.

The next experiment relates to DGKε. The conditions noted are these: cited from earlier work.
In the next experiment the test system is DGKγ. Particulars: 30 μM R59022; cited from earlier work.
The target in the next experiment is DGKι (Homo sapiens, UniProt O75912). The experiment is described as follows: Kinase assay with HEK 293T cell homogenate over-expressing DGKι. The class given is biochemical.
Sequence of DGKι (O75912 1-1065 isoform O75912-1): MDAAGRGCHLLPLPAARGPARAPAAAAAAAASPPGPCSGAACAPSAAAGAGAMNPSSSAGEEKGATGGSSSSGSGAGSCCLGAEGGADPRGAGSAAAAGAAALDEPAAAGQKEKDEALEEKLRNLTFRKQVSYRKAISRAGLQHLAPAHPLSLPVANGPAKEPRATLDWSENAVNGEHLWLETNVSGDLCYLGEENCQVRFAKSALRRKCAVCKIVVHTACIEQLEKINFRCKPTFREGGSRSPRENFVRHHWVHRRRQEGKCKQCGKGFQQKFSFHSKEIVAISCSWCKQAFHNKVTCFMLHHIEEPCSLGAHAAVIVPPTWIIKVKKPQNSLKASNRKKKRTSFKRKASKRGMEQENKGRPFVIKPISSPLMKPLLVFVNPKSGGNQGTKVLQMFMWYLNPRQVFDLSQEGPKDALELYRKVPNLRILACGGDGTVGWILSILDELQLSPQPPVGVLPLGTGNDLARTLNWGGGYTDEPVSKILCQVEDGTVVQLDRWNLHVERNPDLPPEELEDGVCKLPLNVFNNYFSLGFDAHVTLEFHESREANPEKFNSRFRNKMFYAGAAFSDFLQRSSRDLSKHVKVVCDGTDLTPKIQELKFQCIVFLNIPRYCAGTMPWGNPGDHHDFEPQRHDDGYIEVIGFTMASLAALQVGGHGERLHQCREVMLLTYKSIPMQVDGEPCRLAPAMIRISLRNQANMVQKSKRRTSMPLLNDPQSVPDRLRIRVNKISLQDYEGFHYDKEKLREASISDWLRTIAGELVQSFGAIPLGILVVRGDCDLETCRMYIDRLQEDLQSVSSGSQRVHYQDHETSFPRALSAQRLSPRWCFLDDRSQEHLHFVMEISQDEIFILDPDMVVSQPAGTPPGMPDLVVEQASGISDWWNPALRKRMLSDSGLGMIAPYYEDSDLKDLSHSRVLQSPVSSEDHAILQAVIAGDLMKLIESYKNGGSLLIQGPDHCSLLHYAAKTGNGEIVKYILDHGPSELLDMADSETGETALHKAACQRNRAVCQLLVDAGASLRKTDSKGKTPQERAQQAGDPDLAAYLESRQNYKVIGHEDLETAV

pIC50, pKi: −log10 of the molar value.

Sequence of 5-HT1D (P28221 whole entry, species assumed): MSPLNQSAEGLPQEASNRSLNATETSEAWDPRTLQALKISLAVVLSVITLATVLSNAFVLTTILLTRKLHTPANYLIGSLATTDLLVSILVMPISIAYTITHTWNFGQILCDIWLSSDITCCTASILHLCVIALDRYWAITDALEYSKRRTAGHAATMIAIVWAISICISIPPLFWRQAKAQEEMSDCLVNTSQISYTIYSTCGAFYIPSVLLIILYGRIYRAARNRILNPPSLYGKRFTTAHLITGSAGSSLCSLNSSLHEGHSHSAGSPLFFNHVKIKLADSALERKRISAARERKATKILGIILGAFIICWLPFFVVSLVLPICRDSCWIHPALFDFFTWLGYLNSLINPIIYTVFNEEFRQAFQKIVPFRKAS
Sequence of 5-HT2A (P28223 whole entry, species assumed): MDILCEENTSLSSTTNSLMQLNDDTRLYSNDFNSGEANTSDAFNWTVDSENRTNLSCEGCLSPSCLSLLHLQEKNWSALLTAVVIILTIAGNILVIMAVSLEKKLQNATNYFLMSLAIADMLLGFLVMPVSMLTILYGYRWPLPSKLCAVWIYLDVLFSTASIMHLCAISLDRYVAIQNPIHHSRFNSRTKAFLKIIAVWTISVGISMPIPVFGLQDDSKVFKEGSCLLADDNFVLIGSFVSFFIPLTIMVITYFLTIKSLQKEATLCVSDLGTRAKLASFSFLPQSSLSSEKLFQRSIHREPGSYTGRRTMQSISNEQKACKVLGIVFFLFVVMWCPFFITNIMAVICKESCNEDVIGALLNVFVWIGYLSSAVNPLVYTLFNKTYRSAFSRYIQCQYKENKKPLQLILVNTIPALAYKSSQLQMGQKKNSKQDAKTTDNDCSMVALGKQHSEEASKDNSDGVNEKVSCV

Turning to `Cc1nc2sccn2c(=O)c1CCN1CCC(=C(c2ccccc2)c2ccc(F)cc2)CC1` [R59022], at 5-HT6 (10 μM test compound, n=4), the “Percent Inhibition of Binding 5-HT6” value stood at 96.9%. The pKi on 5-HT6 (read-out: Ki 5-HT6, Cheng-Prusoff from best-fit IC50) was 7.26; at 5-HT2B (read-out: Ki 5-HT2B, Cheng-Prusoff from best-fit IC50) it was 8.57; on 5-HT2A (read-out: Ki 5-HT2A, Cheng-Prusoff from best-fit IC50) it was 8.66; at 5-HT1A (read-out: Ki 5-HT1A, Cheng-Prusoff from best-fit IC50), 6.39; on 5-HT1D (read-out: Ki 5-HT1D, Cheng-Prusoff from best-fit IC50), 7.91. Also, the “Percent Inhibition of Binding 5-HT2B” value on 5-HT2B (10 μM test compound, n=4) stood at 100.5%. Besides, on 5-HT2A (10 μM test compound, n=4), the “Percent Inhibition of Binding 5-HT2A” value is 98.2%. The “Inhibition of DGKθ” value with DGKθ is “reported to inhibit”. Also, the “Percent Inhibition of Binding 5-HT1A” value on 5-HT1A (10 μM test compound, n=4) was found to be 82.4%. Besides, the “Percent Inhibition of Binding 5-HT1D” value at 5-HT1D (10 μM test compound, n=4) worked out at 90.4%. Moreover, the “Increase in phosphorylation of PKC downstream targets” value in the experiment on PKC is listed as “about 2.5 fold”. In addition, the “Inhibition of DGKε” value in the experiment with DGKε is reported as “reported to inhibit”. In addition, the “Inhibition of DGKγ” value with DGKγ was “did not inhibit”. Also, the “Activity of DGKι, percent of control” value on DGKι (20 μM inhibitor, dioleoyl DAG liposomes, cell homogenate) is on record as “not detectably inhibited”. In addition, the “IC50 for DGKι relative to IC50 for DGKα” value on DGKι (fold higher than IC50 for DGKα) was 2–3 fold. Also, the pIC50 at DGKι (read-out: IC50 for DGKι, cell homogenate, 1 mM ATP, 10 mol% DAG) was roughly 4.22.
